Laboratory results as given in ChEMBL document CHEMBL4190216, “Asymmetric 1,5-diarylpenta-1,4-dien-3-ones: Antiproliferative activity in prostate epithelial cell models and pharmacokinetic studies” (Eur J Med Chem, 2017).

Columns and labels:
PC-3 [1] = assay: Potency index, ratio of curcumin IC50 to test compound IC50 for human PC3 cells; type: functional
LNCaP [2] = assay: Antiproliferative activity against human LNCAP cells assessed as decrease in cell viability after 3 days by WST assay; type: functional, cell-based; conditions: 72 h
Outline: (§1)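 Cells were seeded at 3,200 per well. PC-3 and LNCaP were grown in RPMI-1640 and DU-145 in EMEM, each with 10% FBS and 1% penicillin/streptomycin, at 37 °C and 5% CO2. Cells were exposed for 3 days to at least five concentrations, with DMSO as vehicle control. WST-1 reagent was then added for 3 h at 37 °C and absorbance read at 430 nm. IC50 came from linear inhibition, averaged over triplicates.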

PC-3 [3] = assay: Antiproliferative activity against human PC3 cells assessed as decrease in cell viability after 3 days by WST assay; type: functional, cell-based; conditions: PC-3, 72 h; outline: as §1
LNCaP [4] = assay: Potency index, ratio of curcumin IC50 to test compound IC50 for human LNCAP cells; type: functional
DU-145 [5] = assay: Potency index, ratio of curcumin IC50 to test compound IC50 for human DU145 cells; type: functional
DU-145 [6] = assay: Antiproliferative activity against human DU145 cells assessed as decrease in cell viability after 3 days by WST assay; type: functional, cell-based; conditions: DU-145, 72 h; outline: as §1
PWR-1E [7] = assay: Antiproliferative activity against human PWR-1E cells expressing androgen receptor and PSA assessed as decrease in cell viability after 3 days by WST assay; type: functional, cell-based; conditions: 72 h
Outline: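 Non-malignant prostate epithelial PWR-1E (adenovirus 12/SV40-immortalized) was seeded at 5,000 per well. Cells were exposed for 3 days at 37 °C in a CO2 incubator to at least five concentrations, with DMSO as vehicle control. WST-1 reagent was then added for 3 h at 37 °C and absorbance read at 430 nm. IC50 came from linear inhibition, as the mean of triplicate determinations.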

PWR-1E [8] = assay: Potency index, ratio of curcumin IC50 to test compound IC50 for human PWR-1E cells expressing androgen receptor and PSA; type: functional
[9] = Drug level in human liver microsomes treated with (1E,4E)-1-(1-(sec-Butyl)1H-imidazol-2-yl)-5-(2-methyl-4-(trifluoromethyl)thiazol-5-yl)penta-1,4-dien-3-one at 10 mM after 60 mins by UHPLC analysis; type: ADME, microsome
Outline: (§2)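 Pooled human liver microsomes in potassium phosphate buffer (pH 7.4) with NADPH solutions A and B were preincubated for 5 min at 37 °C. Compound was then added from a 10 mM stock (3 μL into 300 μL total) and incubated 60 min at 37 °C. Reactions were quenched with an equal volume of methanol and centrifuged (10,000 × g, 4 min, 4 °C). Supernatant went to UHPLC–high-resolution MS for metabolite identification.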

[10] = Retention time of the compound; type: physicochemical
[11] = Drug level in human liver microsomes treated with (1E,4E)-1-(1-Ethyl1H-benzo[d]imidazol-2-yl)-5-(2-methyl-4-(trifluoromethyl)thiazol-5-yl)penta-1,4-dien-3-one at 10 mM after 60 mins by UHPLC analysis; type: ADME, microsome; conditions: 1 h; outline: as §2

SMILES	IC50 (LNCaP [2]) [nM]	IC50 (PC-3 [3]) [nM]	IC50 (DU-145 [6]) [nM]	Drug metabolism [9]	Retention_time [10] [min]	Drug metabolism [11]	Ratio IC50 (PC-3 [1])	Ratio IC50 (LNCaP [4])	Ratio IC50 (DU-145 [5])	IC50 (PWR-1E [7]) [nM]	Ratio IC50 (PWR-1E [8])
CCC(C)n1ccnc1/C=C/C(=O)/C=C/c1cc(OC)c(OC)c(OC)c1 (stereo not drawn)	660	720	670				35	21	39		
Cc1nc(C(F)(F)F)c(/C=C/C(=O)/C=C/c2nc3ccccc3n2C)s1	340	480	780				53	40	34		
CCCn1c(/C=C/C(=O)/C=C/c2ccccn2)nc2ccccc21	170	250	320				102	80	82	20	443
Cc1cccc(/C=C/C(=O)/C=C/c2ccccn2)n1	300	540	630				47	45	42		
CC(C)n1ccnc1/C=C/C(=O)/C=C/c1cnc(N2CCCC2)s1	4050	6860	3680				4	3	7		
CCn1c(/C=C/C(=O)/C=C/c2ccccn2)nc2ccccc21	120	230	460				111	113	57	40	221
Cc1nc(-c2ccncc2)sc1/C=C/C(=O)/C=C/c1nccn1C(C)C	540	800	660				32	25	40		
Cc1cc(/C=C/C(=O)/C=C/c2ccccn2)no1	310	450	700				57	44	38		
CCC(C)n1ccnc1/C=C/C(=O)/C=C/c1nccs1 (stereo not drawn)	170	390	420				64	80	62	140	63
CCCn1c(/C=C/C(=O)/C=C/c2sc(C)nc2C(F)(F)F)nc2ccccc21	460	550	840				46	30	31		
CCC(C)n1cc(O)nc1/C=C/C(=O)/C=C/c1sc(C)nc1C(F)(F)F (stereo not drawn)				Metabolite_Detected	3.32						
CCn1c(/C=C/C(=O)/C=C(\O)c2sc(C)nc2C(F)(F)F)nc2ccccc21					4.66	Metabolite_Detected					
CC(C)n1ccnc1/C=C/C(=O)/C=C/c1cnc(N2CCCCC2)s1	2170	3400	2550				8	6	10		
Cn1c(/C=C/C(=O)/C=C/c2ccccn2)nc2ccccc21	180	560	680				45	76	39		
Cn1cc(Br)c(/C=C/C(=O)/C=C/c2ccccn2)n1	220	310	500				82	62	53	100	89
COc1cc(/C=C/C(=O)/C=C/c2ccccn2)cc(OC)c1OC	400	840	830				30	34	32		
CCC(C)n1ccnc1/C(O)=C/C(=O)/C=C/c1sc(C)nc1C(F)(F)F (stereo not drawn)				Metabolite_Detected	3.7						
CCC(C)n1ccnc1/C=C/C(=O)/C=C(\O)c1sc(C)nc1C(F)(F)F (stereo not drawn)				Metabolite_Detected	3.97						
COc1ccc(/C=C/C(=O)/C=C/c2ccccn2)cc1OC	1760	1700	2050				15	8	13		
Cc1nc(C(F)(F)F)c(/C=C/C(=O)/C=C/c2nc3ccccc3n2C(C)C)s1	300	340	570				75	45	46	50	177
CC(C)n1ccnc1/C=C/C(=O)/C=C/c1cnc(N2CCOCC2)s1	1410	2270	1320				11	10	20		
CCn1c(/C(O)=C/C(=O)/C=C/c2sc(C)nc2C(F)(F)F)nc2ccccc21					4.54	Metabolite_Detected					
O=C(/C=C/c1ccccn1)/C=C/c1nccs1	450	550	1130				46	30	23		
COc1cc(/C=C/C(=O)CC(=O)/C=C/c2ccc(O)c(OC)c2)ccc1O [CURCUMIN]										8850	

Second part, led by results:

IC50 (LNCaP [2]) [nM]	IC50 (PC-3 [3]) [nM]	IC50 (DU-145 [6]) [nM]	Drug metabolism [9]	Retention_time [10] [min]	Drug metabolism [11]	SMILES	Ratio IC50 (PC-3 [1])	Ratio IC50 (LNCaP [4])	Ratio IC50 (DU-145 [5])	IC50 (PWR-1E [7]) [nM]	Ratio IC50 (PWR-1E [8])
910	1330	850				CCC(C)n1ccnc1/C=C/C(=O)/C=C/c1ccc(OC)c(OC)c1 (stereo not drawn)	19	15	31		
370	140	280				CCCC(C)n1ccnc1/C=C/C(=O)/C=C/c1nc2ccccc2n1C(C)CCC (stereo not drawn)	182	37	94	40	221
240	370	750				CCC(C)n1ccnc1/C=C/C(=O)/C=C/c1conc1C (stereo not drawn)	69	57	35		
560	200	370				CC(C)Cn1ccnc1/C=C/C(=O)/C=C/c1nc2ccccc2n1CC(C)C	127	24	71		
400	190	310				CCCCn1ccnc1/C=C/C(=O)/C=C/c1nc2ccccc2n1CCCC	134	34	85		
240	300	340				CCC(C)n1ccnc1/C=C/C(=O)/C=C/c1ccccn1 (stereo not drawn)	85	57	77	170	52
310	330	280				CCC(C)n1ccnc1/C=C/C(=O)/C=C/c1nn(C)cc1Br (stereo not drawn)	76	44	94	140	63
240	310	530				CCC(C)n1ccnc1/C=C/C(=O)/C=C/c1cc(C)on1 (stereo not drawn)	82	57	50	110	81
260	180	130				CC(C)n1ccnc1/C=C/C(=O)/C=C/c1nc2ccccc2n1C(C)C	141	52	138	30	293
930	210	770				CC(C)CCn1ccnc1/C=C/C(=O)/C=C/c1nc2ccccc2n1CCC(C)C	121	41	34		
260	260	290				CCC(C)n1ccnc1/C=C/C(=O)/C=C/c1cccc(C)n1 (stereo not drawn)	98	52	90	130	68
330	240	350				CCC(C)n1ccnc1/C=C/C(=O)/C=C/c1nc2ccccc2n1C(C)CC (stereo not drawn)	106	41	75		
